Compound activity as filed in PubChem BioAssay.
UCH37 inh – blocks the human deubiquitinase UCH37; AID 588478; inhibition, % (no concentration beside the values); purified proteasome/UCH37, Ub-AMC cleavage fluorescence; 0.33% of 330,000 active; Q9Y5K5;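 active means mean inhibition over replicate wells above about 20%, limit read from the data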
Target sequence (Q9Y5K5 whole entry, looked up): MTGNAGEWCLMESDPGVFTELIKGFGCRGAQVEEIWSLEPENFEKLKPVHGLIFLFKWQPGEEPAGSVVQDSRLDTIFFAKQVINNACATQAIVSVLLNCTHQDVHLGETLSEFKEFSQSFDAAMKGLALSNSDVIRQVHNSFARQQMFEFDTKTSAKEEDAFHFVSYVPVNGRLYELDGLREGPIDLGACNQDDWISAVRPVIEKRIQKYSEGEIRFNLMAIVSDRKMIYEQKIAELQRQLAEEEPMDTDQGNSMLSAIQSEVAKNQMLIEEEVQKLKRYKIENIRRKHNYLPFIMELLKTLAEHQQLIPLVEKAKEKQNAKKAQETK
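Material: human UCH37 enzyme supplied as purified proteasome complex. Measure: % inhibition of Ub-AMC cleavage fluorescence. Medium: pH 7.4 Tris-HCl (50 mM) with ovalbumin, ATP-MgCl2, DTT. Times: 30 min preincubation with enzyme, 25 min cleavage at room temperature. Detection: AMC fluorescence intensity at 355/460 nm.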
NR3A LBD binder – NR3A (human) ligand-binding domain modulation | NR3A LBD differential scanning fluorimetry, Tm shift; 0% = protein alone, 100% = glycine-bound protein | Tm shift relative to glycine control, % at 25 µM | 2.5% of 340,000 active | AID 1259313;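 active means melting temperature shift of at least 10% of the positive control shift, at one fixed dose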
PAFAH1B2 inh – blocks human PAF acetylhydrolase 1b catalytic subunit 2. 1.2% of 340,000 active. inhibition, % at 3.39 µM. recombinant PAFAH1B2, FP-rhodamine activity probe, fluorescence polarization. AID 492953;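 active means inhibition above the mean of all tested compounds plus 3 SD, cut at about 24% in these data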
Target sequence (P68402 whole entry, looked up): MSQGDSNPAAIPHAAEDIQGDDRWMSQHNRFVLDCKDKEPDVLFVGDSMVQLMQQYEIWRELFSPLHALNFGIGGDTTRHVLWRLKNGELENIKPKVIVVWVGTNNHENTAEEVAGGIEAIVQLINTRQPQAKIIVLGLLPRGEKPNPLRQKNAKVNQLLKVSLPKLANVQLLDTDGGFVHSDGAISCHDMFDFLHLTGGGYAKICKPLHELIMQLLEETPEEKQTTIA
PAFAH1B3 inh – PAFAH1B3 (human) inhibition; Q15102; recombinant PAFAH1B3, FP-rhodamine probe, fluorescence polarization; inhibition, % at 3.39 µM; 0.28% of 340,000 active;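 active means inhibition above the screen-wide average of all tested compounds plus 3 SD, cut at about 25% in these data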
PAFAH2 inh – inhibitors of human PAFAH2. 0.99% of 340,000 active. AID 492956. inhibition, % at 3.39 µM. Q99487. recombinant PAFAH2, FP-rhodamine activity probe, fluorescence polarization;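 active means inhibition above the mean over all tested compounds plus 3 SD, cut at about 30% in these data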;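 further: inhibitors block probe labeling of enzyme so polarization drops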
pPAFAH FP inh – pPAFAH (human) enzyme inhibition | Q13093 | recombinant pPAFAH, FP-rhodamine probe fluorescence polarization | inhibition, % at 3.39 µM | 1.5% of 330,000 active;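 active means inhibition above the mean inhibition across the screen plus 3 SD, cut at about 25% in these data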;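 further: inhibitors block binding of the rhodamine activity-based probe so polarization drops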
Hits are given with their value; i = inactive; nt = no result shown. Shown are actives, neighbours in structure and some others; about 4.8% of the full set was active somewhere.

SMILES | UCH37 inh | NR3A LBD binder | PAFAH1B2 inh | PAFAH1B3 inh | PAFAH2 inh | pPAFAH FP inh
COc1ccc(NC(=S)N2CCC(c3nc4ccc(Cl)cc4[nH]3)CC2)c(OC)c1 | i | i | i | i | i | 31
O=C(NCc1ccc2c(c1)OCO2)C1CCC(CNS(=O)(=O)c2ccc(Cl)cc2)CC1 (centres undefined) | i | i | i | i | i | i
Cc1ccnc(NCc2ccc(Br)cc2)c1 | i | i | 27 | i | i | i
Cc1nc(SCCC(=O)O)c2cc(-c3ccccc3)sc2n1 | i | i | 50 | i | i | i
O=C(Nc1ccc(Br)cc1)c1ccc(N2C(=O)C3CC=C(Cl)CC3C2=O)cc1 (centres undefined) | i | 26 | i | i | i | i
COC(=O)c1ccc(CC(=O)c2c(C)cc(O)cc2O)o1 | i | i | i | i | i | 34.1
COc1ccc(C(=O)NN=Cc2sc(=O)n(Cc3cccc(C(=O)O)c3)c2Cl)cc1 | i | nt | nt | nt | nt | nt
O=Cc1cc(N=Nc2ccc(S(=O)(=O)O)cc2)ccc1O | 21 | i | i | i | i | i
Cc1ccc(S(=O)(=O)c2cc3cc(Br)ccc3oc2=O)cc1 | i | i | i | i | i | i
O=C1SC(SCc2ccccc2Cl)=N/C1=C\c1ccc(C(=O)O)cc1 | i | i | 28.5 | i | 61.8 | i
O=C(/C=C/c1ccco1)c1ccc(NC(=O)C23CC4CC(CC(C4)C2)C3)cc1 | i | i | i | i | i | 32
CC12CCC(C/C1=N\N=C1\NC(=O)/C(=C\c3cccc(Br)c3)S1)C2(C)C (centres undefined) | nt | i | i | i | i | 26.9
CCOc1ccc(C=NNC2=NCCCCC2)cc1 | i | nt | nt | nt | nt | nt
O=C(Nc1ccc(OCc2ccccc2)cc1)c1cccs1 | i | 25.2 | i | i | i | i
O=C(Nc1ccc2c(c1)OCCO2)c1cccc(Cl)c1 | i | i | i | i | i | i
Cc1cc(C(=O)Nc2c(C)nn(Cc3ccccc3Cl)c2C)no1 | i | i | i | i | i | 25.5
Cc1cc(C)c(-n2c(C)cc(/C=C3/NC(=O)NC3=O)c2C)c(C)c1 | i | i | nt | nt | nt | 27
COc1ccc(S(=O)(=O)/N=C2/NC(=O)/C(=C\c3cc(OC)c(OC)cc3[N+](=O)[O-])S2)cc1 | i | i | i | i | i | i
CCCOc1ccc(C(=O)ON=C(CC)c2ccc(C)cc2)cc1 | i | nt | nt | nt | nt | nt
CC(=NNC(=O)CN(c1ccccc1Br)S(C)(=O)=O)c1cccs1 | i | nt | nt | nt | nt | nt
CCOC(=O)N1CCC(N2C(=O)c3ccc(C(=O)O)cc3C2=O)CC1 | i | i | i | i | i | i
NC(=O)c1oc2ccccc2c1NC(=O)c1ccccc1 | i | i | i | i | i | i
C/C(=C\C(=O)c1ccc(F)cc1)NCc1ccc2c(c1)OCO2 | i | 14 | i | i | i | i
CCOc1cc(C=NNC(=O)CSc2nncn2C)ccc1OCC(N)=O | i | nt | nt | nt | nt | nt
CC(C)N1CCc2c(sc(NC(=O)c3ccc4ccccc4c3)c2C(N)=O)C1 | i | i | i | i | i | i
SMILES | UCH37 inh | NR3A LBD binder | PAFAH1B2 inh | PAFAH1B3 inh | PAFAH2 inh | pPAFAH FP inh
Cc1ccc(CN2CCSc3ccc(C(=O)NC4CCCC4)cc32)cc1 | i | i | i | i | i | i
O=C(Nc1cccnc1)Nc1cc(Cl)cc(Cl)c1 | i | 20.6 | i | i | i | i
Cc1cc(C(=O)NN=Cc2ccc(Cl)c([N+](=O)[O-])c2)c(C)n1-c1ccc(F)cc1 | i | nt | nt | nt | nt | nt
Cc1ccc(C(=O)N2[C@@H]3CN(C)C(=O)[C@@]2(Cc2ccccc2)[C@H]2C(=O)N(Cc4ccccc4)C(=O)[C@@H]32)cc1 | i | 17 | i | i | i | nt
CC(=O)N1CCOc2ccc(S(=O)(=O)NCc3ccc(C)cc3)cc21 | i | i | 34 | i | i | i
O=C1c2ccccc2C(=O)c2c1cccc2-n1nnc2ccccc21 | i | i | i | i | i | i
O=C(NCc1ccccn1)C(=O)NN=Cc1ccccc1O | i | nt | nt | nt | nt | nt
COc1cccc(C=NNc2ncnc3scc(-c4ccccc4)c23)c1OC | i | nt | nt | nt | nt | nt
CC(C)c1ccc(NC(=O)c2cc(S(=O)(=O)N3CCCC3)c[nH]2)cc1 | i | i | i | i | i | i
Cc1ccc(NC(=S)Nc2ccc(Cl)c(Cl)c2)c(OC(F)F)c1 | i | 15 | i | i | i | i
Cc1ccc(C(=O)CC(=O)c2ccccc2)cc1 | i | 34 | i | i | i | i
O=c1cc(-c2ccccc2)nc2cc(-c3ccco3)[nH]n12 | i | 10.3 | i | i | i | 27.1
Cc1ccc(/C=C2/C(=O)ON=C2c2ccccc2)o1 | i | i | i | i | i | i
O=C(CCCCCCCC(=O)c1ccccc1)c1ccccc1 | i | 24 | i | i | i | i
Cc1ccc(S(=O)(=O)N/N=C2/CC(c3ccccc3)Oc3ccccc32)cc1[N+](=O)[O-] (centres undefined) | nt | 25 | i | i | i | i
COc1ccc(NC(=S)N(CCCN2CCOCC2)C(C)c2cc3cccc(OC)c3o2)cc1 (centres undefined) | nt | i | i | i | i | 28
COC(=O)c1cc2occc2n1CC(=O)Nc1ccc(OC)c(OC)c1 | i | i | i | i | i | i
COc1ccc(CC(=O)c2c(O)cc(O)cc2O)cc1OC | i | i | i | i | i | 25.0
COc1ccc(NC(=O)c2cc(S(=O)(=O)N3CCCCC3)c[nH]2)cc1Cl | i | 24.8 | i | i | i | i
Cc1ccc(SCCC(=O)NCC2CCCO2)cc1 (centres undefined) | i | i | i | i | i | i
O=C(Nc1ccc(Cl)c(Cl)c1)c1ccc(Cl)c(Cl)c1 | nt | 42 | i | i | i | i
O=C(O)c1cccc(NS(=O)(=O)/C=C/c2ccccc2)c1 | i | i | i | i | i | i
COc1ccccc1OCCCOc1ccc(/C=C2\SC(=O)NC2=O)cc1OC | i | i | i | i | i | i
Cc1ccc(S(=O)(=O)N(C)c2ccc(OC(C)C(=O)N3CCCC3)cc2)cc1C (centres undefined) | i | i | i | i | i | i
CCCCCCCCNC(=O)CC(NS(=O)(=O)c1ccc(NC(C)=O)cc1)C(C)C (centres undefined) | i | i | i | i | i | 32
O=c1oc2ccccc2nc1/C=C(O)/C=C/c1ccc(F)cc1 | nt | i | i | i | i | i
O=C(NN=Cc1ccc2c(c1)OCO2)c1cc(-c2ccncc2)nc2ccccc12 | i | nt | nt | nt | nt | nt
c1ccc(-c2cc(-c3ccc(N4CCOCC4)cc3)nc3ccccc23)cc1 | i | i | i | i | i | 30.1
